The molecules below were run against Protein kinase C (PKC) (assay: Inhibition of protein kinase C (PKC) purified from rat brain).
How it was run: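 Mostly purified rat brain PKC, histone kinase assay on ice-set tubes: 3 nM TPA, 8 μg/mL phosphatidylserine, 1 mM EGTA (no calcium), 4% glycerol, 20 mM Tris-Cl pH 7.4. Started with [γ-32P]ATP (20 μM), MgCl2 10 mM, p-nitrophenyl phosphate 5 mM, lysine-rich histone 240 μg/mL; 30 °C, 10 min; radioactivity counted. Compounds 0.16–160 μg/mL, 2.4% DMSO final; duplicate runs averaged.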

IC50	Structure (SMILES)
7.6 µM	CCCCCCCCCCCCCCC1(O)C[N+](C)(C)CCO1.[Br-] (configuration not stated)
7.6 µM	CCCCCCCCCCCCCCCCC1(O)C[N+](C)(C)CCO1.[Br-] (configuration not stated)
7.3 µM	CCCCCCCCCCCCCCCC1(O)C[N+](C)(C)CCO1.[Br-] (configuration not stated)
7.1 µM	CCCCCCCCCCCCCCCCCC1(O)C[N+](C)(C)CCO1.[Br-] (configuration not stated)
6.5 µM	CCCCCCCCCCCCCCCCCCC1(O)C[N+](C)(C)CCO1.[Br-] (configuration not stated)
12 µM	CCCCCCCCCCCCCC1(O)C[N+](C)(C)CCO1.[Br-] (configuration not stated)

The remaining lines, values behind:

Structure (SMILES)	IC50
CCCCCCCCCCCCCCCC(=O)C[N+](C)(C)CCCO.[Br-]	6.9 µM
CCCCCCCCCCCCCCCC(=O)OC(CC(=O)[O-])C[N+](C)(C)C (racemic) [Palmitoyl-carnitine]	15.8 µM
CCCCCCCCCCC1(O)C[N+](C)(C)CCO1.[Br-] (configuration not stated)	170 µM
CCCCCCCCCCCCC1(O)C[N+](C)(C)CCO1.[Br-] (configuration not stated)	13 µM
CCCCCCCCCCCCCCC[C@@]1(O)C[N+](C)(C)C[C@@H](CC(=O)[O-])O1 [HEMIACYLCARNITINIUM]	49.6 µM
CCCCCCCCCCCCCCCC1(OC)C[N+](C)(C)CCO1.[Br-] (configuration not stated)	3.9 µM

— ChEMBL document CHEMBL1127061, “Hemicholinium and related lipids: inhibitors of protein kinase C” (J Med Chem, 1993)
